ChEMBL document CHEMBL2412973, “Design, synthesis, and anti-tumor activities of novel triphenylethylene-coumarin hybrids, and their interactions with Ct-DNA” (Bioorg Med Chem Lett, 2013)
pIC50: −log10 of the molar value. Calls of active or inactive are those of the source. The calls are words filed in the database; no cut-off is given here.

Experiments:
DNA [1] = experiment: Binding affinity to calf thymus DNA in phosphate buffer at pH 7.4 assessed as change in melting temperature at 5 uM after 10 mins by thermal denaturation method; assay type: nucleic-acid assay; settings: Bos taurus
Outline: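 Thermal denaturation: Ct-DNA 5.0×10^-5 M with or without compound at 5.0×10^-6 M, phosphate buffer (1 mM, pH 7.4) with 5 mM NaCl and 4% DMSO; melting curves recorded, Tm taken as temperature at which half the DNA melts; ΔTm relative to free Ct-DNA.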

MCF7 = experiment: Antiproliferative activity against human MCF7 cells after 48 hrs by MTT assay; assay type: functional, cell-based; settings: MCF7, 48 h
DNA [2] = experiment: Binding affinity to calf thymus DNA in phosphate buffer at pH 7.4 assessed as hypochromic effect at 1.0 x 10^-5 M by UV-visible spectroscopy; assay type: nucleic-acid assay; settings: Bos taurus
Outline: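 Compound at 1.0×10^-5 M titrated with Ct-DNA (0–180 μM) in 10 mM phosphate buffer pH 7.4, 50 mM NaCl, 4% DMSO, 25 °C; UV-Vis absorption change at absorption maximum, hypochromicity percentage derived, binding fitted.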

A549 = experiment: Antiproliferative activity against human A549 cells after 48 hrs by MTT assay; assay type: functional, cell-based; settings: A549, 48 h
K562 = experiment: Antiproliferative activity against human K562 cells after 48 hrs by MTT assay; assay type: functional, cell-based; settings: K562, 48 h
DNA [3] = experiment: Binding affinity to calf thymus DNA in phosphate buffer at pH 7.4 assessed as intercalation in DNA at 20 uM after 10 mins by circular dichroism method; assay type: nucleic-acid assay; settings: Bos taurus
Outline: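 CD spectra of Ct-DNA (5.0×10^-5 M) with and without compound (2.0×10^-5 M) recorded in 10 mM phosphate buffer pH 7.4 containing 50 mM NaCl and 4% DMSO at 25 °C.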

DNA [4] = experiment: Binding affinity to calf thymus DNA in phosphate buffer at pH 7.4 at 5 uM after 10 mins by fluorescence spectroscopy; assay type: nucleic-acid assay; settings: Bos taurus
Outline: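 Compound at 5.0×10^-6 M, excited at 329–336 nm depending on compound, titrated with Ct-DNA (0–90 μM) in 10 mM phosphate buffer pH 7.4, 50 mM NaCl, 4% DMSO, 25 °C; emission near 455 nm; F/F0 plotted against DNA concentration, Stern-Volmer analysis gives binding efficiency.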

HL-60 = experiment: Antiproliferative activity against human HL60 cells after 48 hrs by MTT assay; assay type: functional, cell-based; settings: HL-60, 48 h
Bel-7402 = experiment: Antiproliferative activity against human Bel7402 cells after 48 hrs by MTT assay; assay type: functional, cell-based; settings: Bel-7402, 48 h
[5] = Cytotoxicity against mouse Osteoblasts at 20 uM after 48 hrs by MTT assay; assay type: cell-based; settings: osteoblast
Outline: (§1)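 Primary osteoblasts isolated from newborn mouse skull, exposed to compound for 48 h; cell death measured by MTT; % cytotoxicity versus untreated cells, mean ± SEM of six replicates, significance by p-value.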

[6] = Cytotoxicity against mouse Osteoblasts at 1 uM after 48 hrs by MTT assay; assay type: cell-based; settings: osteoblast; outline: as §1
[7] = Cytotoxicity against mouse Osteoblasts at 40 uM after 48 hrs by MTT assay; assay type: cell-based; settings: osteoblast; outline: as §1
[8] = Cytotoxicity against mouse Osteoblasts at 10 uM after 48 hrs by MTT assay; assay type: cell-based; settings: osteoblast; outline: as §1
[9] = Cytotoxicity against mouse Osteoblasts at 100 uM after 48 hrs by MTT assay; assay type: cell-based; settings: osteoblast; outline: as §1

Row | Compound | ΔTm (DNA [1]) [°C] | pIC50 (MCF7) | Activity (DNA [2]) [%] | pIC50 (A549) | pIC50 (K562) | Activity (DNA [3]) | Activity (DNA [4]) | pIC50 (HL-60) | pIC50 (Bel-7402) | Activity [5] [%] | Activity [6] [%] | Activity [7] [%] | Activity [8] [%] | Activity [9] [%]
1 | O=c1oc2cc(O)ccc2c(-c2ccc(O)cc2)c1-c1ccccc1 | 1.1 | < 4.00 | 8 | < 4.00 | < 4.00 | inactive | 5.41 ×10² /M | – | – | – | – | – | – | –
2 | O=c1oc2cc(OCCN3CCCC3)ccc2c(-c2ccc(OCCN3CCCC3)cc2)c1-c1ccc(OCCN2CCCC2)cc1 | – | 4.03 | – | 4.06 | 4.12 | – | – | – | – | – | – | – | – | –
3 | O=c1oc2cc(O)ccc2c(-c2ccc(O)cc2)c1-c1ccc(O)cc1 | – | < 4.00 | – | < 4.00 | < 4.00 | – | – | – | – | – | – | – | – | –
4 | O=c1oc2cc(OCCN3CCOCC3)ccc2c(-c2ccc(OCCN3CCOCC3)cc2)c1-c1ccccc1 | 2 | < 4.00 | 13 | < 4.00 | < 4.00 | Active | 2.68 ×10² /M | < 4.00 | < 4.00 | – | – | – | – | –
5 | COc1ccc2c(-c3ccc(OCCN4CCOCC4)cc3)c(-c3ccccc3)c(=O)oc2c1 | – | < 4.00 | – | < 4.00 | < 4.00 | – | – | – | – | – | – | – | – | –
6 | O=c1oc2cc(OCCN3CCOCC3)ccc2c(-c2ccc(OCCN3CCOCC3)cc2)c1-c1ccc(OCCN2CCOCC2)cc1 | – | < 4.00 | – | < 4.00 | < 4.00 | – | – | – | – | – | – | – | – | –
7 | O=c1oc2cc(OCCN3CCOCC3)ccc2c(-c2ccc(O)cc2)c1-c1ccccc1 | – | < 4.00 | – | 4.03 | < 4.00 | – | – | – | – | – | – | – | – | –
8 | COc1ccc2c(-c3ccc(O)cc3)c(-c3ccccc3)c(=O)oc2c1 | – | < 4.00 | – | < 4.00 | < 4.00 | – | – | – | – | – | – | – | – | –
9 | COc1ccc2c(-c3ccc(OCCN4CCCC4)cc3)c(-c3ccccc3)c(=O)oc2c1 | – | < 4.00 | – | 4.05 | 4.03 | – | – | – | – | – | – | – | – | –
10 | CCN(CC)CCOc1ccc2c(-c3ccc(O)cc3)c(-c3ccccc3)c(=O)oc2c1 | – | < 4.00 | – | < 4.00 | < 4.00 | – | – | – | – | – | – | – | – | –

The next compounds have a higher pIC50 (MCF7) than those just listed; values first:

Row | ΔTm (DNA [1]) [°C] | pIC50 (MCF7) | Activity (DNA [2]) [%] | pIC50 (A549) | pIC50 (K562) | Activity (DNA [3]) | Activity (DNA [4]) | pIC50 (HL-60) | pIC50 (Bel-7402) | Compound | Activity [5] [%] | Activity [6] [%] | Activity [7] [%] | Activity [8] [%] | Activity [9] [%]
11 | – | 4.06 | – | 4.04 | 4.09 | – | – | – | – | O=c1oc2cc(OCCN3CCCCC3)ccc2c(-c2ccc(O)cc2)c1-c1ccccc1 | – | – | – | – | –
12 | – | 4.12 | – | 4.22 | 4.05 | – | – | – | – | CCN(CC)CCOc1ccc(-c2c(-c3ccccc3)c(=O)oc3cc(OC)ccc23)cc1 | – | – | – | – | –
13 | – | 4.16 | – | 4.35 | 4.38 | – | – | – | – | CCN(CC)CCOc1ccc(-c2c(-c3ccc(OCCN(CC)CC)cc3)c3ccc(OCCN(CC)CC)cc3oc2=O)cc1 | – | – | – | – | –
14 | – | 4.30 | – | 4.27 | 4.35 | – | – | – | – | O=c1oc2cc(OCCN3CCCC3)ccc2c(-c2ccc(O)cc2)c1-c1ccccc1 | – | – | – | – | –
15 | 8.8 | 4.32 | 25 | 4.25 | 4.40 | Active | 3.16 ×10⁴ /M | – | – | O=c1oc2cc(OCCN3CCCCC3)ccc2c(-c2ccc(OCCN3CCCCC3)cc2)c1-c1ccc(OCCN2CCCCC2)cc1 | – | – | – | – | –
16 | 3.2 | 4.53 | 12 | 4.63 | 4.71 | Active | 3.12 ×10³ /M | – | – | COc1ccc2c(-c3ccc(OCCN4CCCCC4)cc3)c(-c3ccccc3)c(=O)oc2c1 | – | – | – | – | –
17 | – | 4.87 | – | – | – | – | – | – | – | CC/C(=C(\c1ccccc1)c1ccc(OCCN(C)C)cc1)c1ccccc1 [TAMOXIFEN] | – | – | – | – | –
18 | – | 4.91 | – | 5.20 | 5.34 | – | – | 5.23 | 5.06 | O=c1oc2cc(OCCN3CCCC3)ccc2c(-c2ccc(OCCN3CCCC3)cc2)c1-c1ccccc1 | 10.1 | -5.1 | 18.2 | -6.7 | 36.1
19 | 4.3 | 4.94 | 23 | 5.18 | 5.54 | Active | 4.21 ×10³ /M | 5.28 | 5.09 | O=c1oc2cc(OCCN3CCCCC3)ccc2c(-c2ccc(OCCN3CCCCC3)cc2)c1-c1ccccc1 | 7.4 | -8 | 14.2 | -2.6 | 39.2
20 | – | 5.10 | – | 5.08 | 5.42 | – | – | 5.40 | 5.09 | CCN(CC)CCOc1ccc(-c2c(-c3ccccc3)c(=O)oc3cc(OCCN(CC)CC)ccc23)cc1 | 12.2 | -3.1 | 20.6 | 3.2 | 42.2
